Reference: ChEMBL document CHEMBL1136930, “Doubly loaded cycloSaligenyl-pronucleotides - 5,5'-Bis-(cycloSaligenyl-2',3'-dideoxy-2',3'-didehydrothymidine monophosphates)” (J Med Chem, 2009)

Experiments:
[1] = Chemical stability assessed as hydrolysis half life in aqueous phosphate buffer saline at pH 7.3 by HPLC analysis; type: physicochemical; conditions: for t1/2: buffer; for half-life: aqueous phosphate buffered saline
[2] = Chemical stability assessed as hydrolysis half life in aqueous phosphate buffer saline at pH 7.6 by HPLC analysis; type: physicochemical; conditions: for half-life: aqueous phosphate buffered saline; for t1/2: buffer
[3] = Chemical stability assessed as half life of hydrolysis in RPMI-1640 culture medium at pH 7.6 in presence 10% heat-inactivated fetal calf serum by HPLC analysis; type: physicochemical; conditions: cattle; for t1/2: serum
[4] = tested on: Human immunodeficiency virus 1; assay: Antiviral activity against HIV1 in wild type human CEM cells assessed as virus-induced cytopathic effect after 4 to 5 days by microscopy; type: functional, organism-based, CCRF-CEM
In short: (§1)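 50% effective concentration against HIV in wild-type or thymidine kinase-deficient CEM T-lymphocytes, reported as the mean of two to three independent experiments.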

[5] = (§2) Cytostatic activity against wild type human CEM cells; type: cell-based, CCRF-CEM; conditions: wild type CEM (CCRF-CEM) cells
In short: (§3)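 50% cytostatic concentration measured in wild-type CEM T-lymphocyte cultures.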

[6] = tested on: Human immunodeficiency virus 2; assay: Antiviral activity against HIV2 in thymidine kinase deficient human CEM cells assessed as virus-induced cytopathic effect after 4 to 5 days by microscopy; type: functional, organism-based, CCRF-CEM; in short: as §1
[7] = tested on: Human immunodeficiency virus 2; assay: Antiviral activity against HIV2 in wild type human CEM cells assessed as virus-induced cytopathic effect after 4 to 5 days by microscopy; type: functional, organism-based, CCRF-CEM; in short: as §1
[8] = Ratio of hydrolysis half life in aqueous phosphate buffer saline at pH 7.3 to hydrolysis half life in RPMI-1640 culture medium at pH 7.6 in presence 10% heat-inactivated fetal calf serum; type: ADME
[9] = Ratio of hydrolysis half life in RPMI-1640 culture medium at pH 7.6 in presence 10% heat-inactivated fetal calf serum to hydrolysis half life in aqueous phosphate buffer saline at pH 7.6; type: ADME; conditions: cattle
CCRF-CEM = assay: as §2; type: cell-based; conditions: ccrf-cem; in short: as §3
[10] = Chemical stability assessed as hydrolysis half life by HPLC analysis; type: physicochemical
[11] = Human immunodeficiency virus 1, CCRF-CEM
[12] = Human immunodeficiency virus 2, CCRF-CEM

Row | SMILES | t1/2 [1] [h] | EC50 [4, 11] [nM] | CC50 [5] [µM] | EC50 [6, 12] [µM] | EC50 [7, 12] [nM] | EC50 ([6]; ccrf-cem) [µM] | also measured
1 | Cc1cn([C@H]2C=C[C@@H](COP3(=O)OCc4cccc(-c5cccc6c5OP(=O)(OC[C@@H]5C=C[C@H](n7cc(C)c(=O)[nH]c7=O)O5)OC6)c4O3)O2)c(=O)[nH]c1=O (some centres undefined) | 8.2 |  |  |  |  |  | 
2 | Cc1cn([C@H]2C=C[C@@H](COP3(=O)OCc4cc(-c5ccc(O)c(CO)c5)ccc4O3)O2)c(=O)[nH]c1=O (some centres undefined) |  | 730 | 82 | 3.7 | 910 |  | half-life [2]: 120 min; half-life [3]: 126 min; half-life [1]: 132 min
3 | Cc1cn([C@H]2C=C[C@@H](COP3(=O)OCc4cc(-c5ccc6c(c5)COP(=O)(OC[C@@H]5C=C[C@H](n7cc(C)c(=O)[nH]c7=O)O5)O6)ccc4O3)O2)c(=O)[nH]c1=O (some centres undefined) | 1.7 | 510 | 115 |  | 620 | 7.5 | t1/2 [2]: 0.5 h; t1/2 [3]: 0.8 h; Ratio [8]: 2
4 | Cc1cn([C@H]2C=C[C@@H](COP3(=O)OCc4cc(-c5cc6c(c(C(C)(C)C)c5)OP(=O)(OC[C@@H]5C=C[C@H](n7cc(C)c(=O)[nH]c7=O)O5)OC6)cc(C(C)(C)C)c4O3)O2)c(=O)[nH]c1=O (some centres undefined) |  | 880 | 20 | 2.9 | 1300 |  | half-life [2]: 246 min; half-life [3]: 498 min; Ratio [9]: 2; half-life [1]: 282 min
5 | Cc1cn([C@H]2C=C[C@@H](COP3(=O)OCc4cc(-c5ccc6c(c5)COP(=O)(OC[C@@H]5C=C[C@H](n7cc(C)c(=O)[nH]c7=O)O5)O6)ccc4O3)O2)c(=O)[nH]c1=O (single isomer, unassigned; form 2) | 3.3 |  |  |  |  | 3.3 | half-life [2]: 42 min; half-life [3]: 60 min; EC50 ([4]; ccrf-cem): 470 nM; CC50 (CCRF-CEM): 78 µM
6 | Cc1cccc2c1OP(=O)(OC[C@@H]1C=C[C@H](n3cc(C)c(=O)[nH]c3=O)O1)OC2 (some centres undefined) |  |  |  |  |  |  | half-life [10]: 900 min
7 | Cc1cn([C@H]2C=C[C@@H](COP3(=O)OCc4cc(-c5cc6c(c(C(C)(C)C)c5)OP(=O)(OC[C@@H]5C=C[C@H](n7cc(C)c(=O)[nH]c7=O)O5)OC6)cc(C(C)(C)C)c4O3)O2)c(=O)[nH]c1=O (single isomer, unassigned; form 1) | 4.3 |  |  |  |  | 2.8 | t1/2 [2]: 3.9 h; t1/2 [3]: 7.9 h; EC50 ([4]; ccrf-cem): 810 nM; CC50 (CCRF-CEM): 18 µM; EC50 ([7]; ccrf-cem): 1600 nM
8 | Cc1cn([C@H]2C=C[C@@H](COP3(=O)OCc4cc(-c5cc6c(c(C(C)(C)C)c5)OP(=O)(OC[C@@H]5C=C[C@H](n7cc(C)c(=O)[nH]c7=O)O5)OC6)cc(C(C)(C)C)c4O3)O2)c(=O)[nH]c1=O (single isomer, unassigned; form 3) | 5.3 |  |  |  |  | 2.6 | t1/2 [2]: 4.4 h; t1/2 [3]: 9.1 h; EC50 ([4]; ccrf-cem): 860 nM; EC50 ([7]; ccrf-cem): 2000 nM
9 | Cc1cc(-c2cc(C)c3c(c2)COP(=O)(OC[C@@H]2C=C[C@H](n4cc(C)c(=O)[nH]c4=O)O2)O3)cc2c1OP(=O)(OC[C@@H]1C=C[C@H](n3cc(C)c(=O)[nH]c3=O)O1)OC2 (some centres undefined) |  | 400 | 64 | 0.85 | 830 |  | half-life [2]: 138 min; half-life [3]: 138 min; half-life [1]: 132 min
10 | Cc1cn([C@H]2C=C[C@@H](COP3(=O)OCc4cc(-c5cc6c(c(C(C)(C)C)c5)OP(=O)(OC[C@@H]5C=C[C@H](n7cc(C)c(=O)[nH]c7=O)O5)OC6)cc(C(C)(C)C)c4O3)O2)c(=O)[nH]c1=O (single isomer, unassigned; form 2) | 4.7 |  |  |  |  | 3.2 | t1/2 [2]: 4.1 h; t1/2 [3]: 8 h; EC50 ([4]; ccrf-cem): 490 nM; CC50 (CCRF-CEM): 19 µM; EC50 ([7]; ccrf-cem): 1000 nM
11 | Cc1cn([C@H]2C=C[C@@H](COP3(=O)OCc4cccc(-c5cccc6c5OP(=O)(OC[C@@H]5C=C[C@H](n7cc(C)c(=O)[nH]c7=O)O5)OC6)c4O3)O2)c(=O)[nH]c1=O (single isomer, unassigned; form 2) | 8.5 |  |  |  |  |  | 
12 | Cc1cn([C@H]2C=C[C@@H](COP3(=O)OCc4cc(-c5ccccc5)ccc4O3)O2)c(=O)[nH]c1=O (some centres undefined) |  |  |  |  |  |  | half-life [10]: 186 min
13 | Cc1cc(-c2cc(C)c(O)c(CO)c2)cc(CO)c1O |  | 20000 | 96 | > 50 | > 50000 |  | 
14 | CC(C)(C)c1cc(-c2cc(CO)c(O)c(C(C)(C)C)c2)cc(CO)c1O |  | 7900 | 20 | 6.9 | 7900 |  | 
15 | Cc1cn([C@H]2C=C[C@@H](CO)O2)c(=O)[nH]c1=O [STAVUDINE] |  | 560 | > 250 | 29 | 790 |  | 
16 | OCc1cc(-c2ccc(O)c(CO)c2)ccc1O |  | 99000 | > 250 | 18 | 117000 |  | 
17 | Cc1cn([C@H]2C=C[C@@H](COP3(=O)OCc4cccc(-c5cccc6c5OP(=O)(OC[C@@H]5C=C[C@H](n7cc(C)c(=O)[nH]c7=O)O5)OC6)c4O3)O2)c(=O)[nH]c1=O (single isomer, unassigned; form 1) | 3.2 |  |  |  |  |  | 
18 | Cc1cn([C@H]2C=C[C@@H](COP3(=O)OCc4cc(-c5ccc6c(c5)COP(=O)(OC[C@@H]5C=C[C@H](n7cc(C)c(=O)[nH]c7=O)O5)O6)ccc4O3)O2)c(=O)[nH]c1=O (single isomer, unassigned; form 1) | 1 |  |  |  |  | 4.4 | t1/2 [2]: 0.4 h; t1/2 [3]: 0.6 h; EC50 ([4]; ccrf-cem): 460 nM; CC50 (CCRF-CEM): 107 µM; EC50 ([7]; ccrf-cem): 1200 nM
